This note sets out measurements from publication PMC5125728 (Cell reports, 2016).

As a reminder, the Kd is the free concentration of one partner at which half of the binding sites on the other are occupied at equilibrium, for simple one-to-one binding. Read a high Kd as weaker binding.

Changes are numbered by the printed parent chain. Where no end group is shown, it is not given here. Me2 = dimethyl (dimethyl-lysine)

Experiment [1] deals with PHF20 PHD finger (aa 651-699), wild type (human) (UniProt Q9BVI0). The experiment is described as follows: other fluorescence titration.
For experiment [2], the target named is PHF20 PHD finger E662D (human) (UniProt Q9BVI0). The experiment is described as follows: other fluorescence titration.
Experiment [3] deals with T1, E662D mutant of PHF20-PHD (Homo sapiens, UniProt Q9BVI0, E662D).
T1 sequence (Q9BVI0 651-699 E662D): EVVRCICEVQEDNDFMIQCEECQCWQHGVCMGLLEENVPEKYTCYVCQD
Description: Tryptophan fluorescence binding of histone peptides to E662D mutant of PHF20 PHD. In a few lines:
(§1)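 The PHF20 PHD (aa 651–699, GST cleaved; mutants by site-directed mutagenesis) was in PBS pH 6.8 with 10 mM DTT at room temperature. Histone peptide was increased progressively. Excitation was at 280 nm and emission was scanned 310–405 nm (0.5-nm steps, 1-s integration, three scans averaged). Kd came from a nonlinear least-squares fit of intensity change, averaged over three separate experiments, with SD between runs.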

The test system of experiment [4] is E662K mutant of PHF20 PHD finger. The experiment is described as follows: NMR and tryptophan fluorescence binding, E662K mutant of PHF20 PHD. More on the design: species or system human. The note with it: E662K folded, soluble, stable protein; Figures 4C and 4E. The procedure, abridged:
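GST-tagged PHF20 PHD (aa 651–699), wild-type or point mutant made by site-directed mutagenesis, was expressed in E. coli Rosetta-2(DE3)pLysS in 15NH4Cl minimal medium with 150 μM ZnCl2, then GST-cleaved. 1H,15N HSQC spectra were collected at 298K (600/500 MHz) as 12-mer histone tail peptides were added stepwise. Shift changes were normalized as √(ΔδH²+(ΔδN/5)²); Kd came from a nonlinear least-squares fit.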

For a further experiment, the target named is T2, PHF20 PHD finger (WT) (Homo sapiens, UniProt Q9BVI0).
T2 sequence (Q9BVI0 651-699): T1 sequence (Q9BVI0 651-699 E662D) with D12E
Description: Tryptophan fluorescence binding of histone peptides to WT PHF20 PHD finger. In a few lines: as §1

In the next experiment the test system is GST-PHF20 PHD. Description: Biotinylated histone peptide pull-down with GST-PHF20 PHD, western blot. It counts as binding, human. To be noted: 1 μg biotinylated peptide, 1 μg GST-PHF20 PHD, 50 mM Tris-HCl pH 7.5, 250 mM NaCl, 0.1% NP-40, overnight, streptavidin beads. (In general: In western blotting, separated proteins are transferred to a membrane and probed.)

The next experiment has as its target T3, PHF20 Tudor2 (aa 58-148) (human, UniProt Q9BVI0 58-148).
T3 sequence (looked up): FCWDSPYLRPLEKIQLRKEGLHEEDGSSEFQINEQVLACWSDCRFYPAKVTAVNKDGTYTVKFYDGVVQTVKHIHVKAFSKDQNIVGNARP
Description: NMR titration.

The target in a further experiment is T4, PHF20 PHD finger R654H (human, UniProt Q9BVI0 651-699, R654H).
T4 chain (looked up): T1 sequence (Q9BVI0 651-699 E662D) with R4H, D12E
Description: NMR titration.

Another experiment concerns the target T5, PHF20 PHD finger F665V (human, UniProt Q9BVI0 651-699, F665V).
T5 chain (looked up): T1 sequence (Q9BVI0 651-699 E662D) with D12E, F15V
The experiment is described as follows: NMR titration.

The target in the next experiment is T6, PHF20 PHD finger P689L (human, UniProt Q9BVI0 651-699, P689L).
T6 chain (looked up): T1 sequence (Q9BVI0 651-699 E662D) with D12E, P39L
The experiment is described as follows: NMR titration.

For experiment [5], the target named is T7, PHF20 PHD finger (aa 651-699), wild type (human, UniProt Q9BVI0 651-699).
T7 chain (looked up): T1 sequence (Q9BVI0 651-699 E662D) with D12E
The experiment is described as follows: other fluorescence titration.

A further experiment concerns the target T8, PHF20 PHD finger E662D (human, UniProt Q9BVI0 651-699, E662D).
T8 chain (looked up): T1 sequence (Q9BVI0 651-699 E662D)
The experiment is described as follows: other fluorescence titration.

Experiment [6] concerns the target T9, PHF20 PHD finger (residues 646-699) (human, UniProt Q9BVI0 646-699).
T9 sequence (looked up): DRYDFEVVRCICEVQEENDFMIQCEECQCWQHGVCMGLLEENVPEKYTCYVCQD
Description: NMR structure.

The molecule H3K4me3 peptide (12-mer) gave a fold weaker than H3K4me2 in experiment [1] of 6 fold. The molecule further displayed a Kd in [2] of 3.7 µM.
In experiment [1], H3K4me1 peptide (12-mer) came in with a fold weaker than H3K4me2 of 14 fold.
As for `C[C@H](N)C(=O)N[C@@H](CCCNC(=N)N)C(=O)N[C@H](C(=O)N[C@@H](CCCCN(C)C)C(=O)N[C@@H](CCC(N)=O)C(=O)N[C@H](C(=O)N[C@@H](C)C(=O)N[C@@H](CCCNC(=N)N)C(=O)N[C@@H](CCCCN)C(=O)N[C@@H](CO)C(=O)N[C@H](C(N)=O)[C@@H](C)O)[C@@H](C)O)[C@@H](C)O` [H3K4me2], the Kd (in [3]; on PHF20 PHD finger (WT)) was 3.6 µM in each case. The “interaction with E662K mutant” value in [4] is given as “completely abrogated interaction”. Besides, the “binding in peptide pull-down” value in the experiment on GST-PHF20 PHD was “binds”.
In experiment [1], H3K4me0 peptide (12-mer) registered a fold weaker than H3K4me2 of 20 fold.
For ARTK(Me2)QTARKSTG (peptide, UniProt P68431 2-13, looked up) [H3K4me2 peptide (aa 1-12)], the Kd is about 1 mM with PHF20 Tudor2 (aa 58-148), 3.6 µM in experiment [5] and 3.6 µM in the experiment with PHF20 PHD finger E662D. Further, the “fold decrease of binding compared with WT” value was about 8 fold in the experiment with PHF20 PHD finger R654H, about 9 fold in the experiment with PHF20 PHD finger F665V and about 17 fold with PHF20 PHD finger P689L.
Take ARTK(Me2)QTARKST-NH2 [11-residue C-terminally amidated H3K4me2 peptide]: the binding result in experiment [6] is reported as “binds”.
